Assay [1] concerns the target T1, Alpha-1A adrenergic receptor (Homo sapiens, UniProt P35348).
T1 sequence (P35348 whole entry): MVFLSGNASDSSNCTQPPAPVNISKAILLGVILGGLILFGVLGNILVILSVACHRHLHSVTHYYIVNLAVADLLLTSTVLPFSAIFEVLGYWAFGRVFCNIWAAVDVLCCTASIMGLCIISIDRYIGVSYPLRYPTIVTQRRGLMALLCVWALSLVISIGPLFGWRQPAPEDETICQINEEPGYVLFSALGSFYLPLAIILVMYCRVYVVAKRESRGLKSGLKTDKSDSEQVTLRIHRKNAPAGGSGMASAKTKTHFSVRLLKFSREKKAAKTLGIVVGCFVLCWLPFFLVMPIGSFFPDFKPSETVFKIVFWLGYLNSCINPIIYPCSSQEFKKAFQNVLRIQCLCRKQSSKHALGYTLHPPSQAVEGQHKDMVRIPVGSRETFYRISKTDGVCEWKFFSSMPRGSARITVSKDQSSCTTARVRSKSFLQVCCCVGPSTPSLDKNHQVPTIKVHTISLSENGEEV
Put plainly: Antagonist activity at adrenergic alpha1A receptor (unknown origin) by firefly and renilla dual glo luciferase assay. The procedure, abridged: (§1)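 Firefly and Renilla luciferase activities (RLU) were read by luminometer with the Dual-Glo kit, following the manufacturer's protocol. IC50 values were derived from three independent experiments.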

In assay [2] the target is T2, Alpha-1B adrenergic receptor (Homo sapiens, UniProt P35368).
T2 sequence (P35368 whole entry): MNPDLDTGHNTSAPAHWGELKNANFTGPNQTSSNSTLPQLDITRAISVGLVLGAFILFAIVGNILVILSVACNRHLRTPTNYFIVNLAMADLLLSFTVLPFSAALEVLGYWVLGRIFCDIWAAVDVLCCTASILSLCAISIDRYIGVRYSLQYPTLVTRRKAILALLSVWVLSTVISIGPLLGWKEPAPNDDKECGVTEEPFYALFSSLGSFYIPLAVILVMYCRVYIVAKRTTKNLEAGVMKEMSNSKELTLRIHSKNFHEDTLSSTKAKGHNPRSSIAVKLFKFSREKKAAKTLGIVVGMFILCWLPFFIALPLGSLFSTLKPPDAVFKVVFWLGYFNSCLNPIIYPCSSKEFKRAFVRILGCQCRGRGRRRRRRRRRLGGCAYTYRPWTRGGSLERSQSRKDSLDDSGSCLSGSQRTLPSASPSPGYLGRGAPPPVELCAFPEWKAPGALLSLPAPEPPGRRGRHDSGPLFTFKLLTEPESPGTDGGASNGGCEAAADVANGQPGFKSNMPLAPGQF
The assay can be described thus: Antagonist activity at adrenergic alpha1B receptor (unknown origin) by firefly and renilla dual glo luciferase assay. In a few lines: as §1

Assay [3] has as its target T3, Alpha-1D adrenergic receptor (Homo sapiens, UniProt P25100).
T3 sequence (P25100 whole entry): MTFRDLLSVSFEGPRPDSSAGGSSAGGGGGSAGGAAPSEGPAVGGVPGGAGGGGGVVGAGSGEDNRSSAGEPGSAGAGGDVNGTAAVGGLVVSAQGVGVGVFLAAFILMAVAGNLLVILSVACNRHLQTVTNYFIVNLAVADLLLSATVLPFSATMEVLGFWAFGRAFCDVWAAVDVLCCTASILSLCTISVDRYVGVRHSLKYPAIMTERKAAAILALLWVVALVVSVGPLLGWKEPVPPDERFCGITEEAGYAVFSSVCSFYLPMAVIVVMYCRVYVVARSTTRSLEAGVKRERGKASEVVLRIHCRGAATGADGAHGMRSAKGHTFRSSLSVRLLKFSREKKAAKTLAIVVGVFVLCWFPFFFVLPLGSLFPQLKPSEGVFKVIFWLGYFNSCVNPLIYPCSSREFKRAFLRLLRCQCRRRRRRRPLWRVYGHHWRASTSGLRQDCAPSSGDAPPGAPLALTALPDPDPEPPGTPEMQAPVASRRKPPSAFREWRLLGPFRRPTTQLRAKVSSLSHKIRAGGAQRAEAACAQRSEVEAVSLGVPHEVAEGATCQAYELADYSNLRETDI
The assay can be described thus: Antagonist activity at adrenergic alpha1D receptor (unknown origin) by firefly and renilla dual glo luciferase assay. In a few lines:
as §1

For assay [4], the species on record is Homo sapiens. Put plainly: Selectivity ratio of IC50 for adrenergic alpha1B receptor (unknown origin) to IC50 for adrenergic alpha1A receptor (unknown origin).
The species named for assay [5] is Homo sapiens. The assay can be described thus: Selectivity ratio of IC50 for adrenergic alpha1B receptor (unknown origin) to IC50 for adrenergic alpha1D receptor (unknown origin).

What is called IC50 is the point on the concentration scale where inhibition reaches its midpoint. Low readings indicate inhibition by little substance, high ones a need for much substance. Turning to `COc1ccccc1N1CCN(CC(O)COc2cccc3ccccc23)CC1` (stereo not drawn) [NAFTOPIDIL], the half-inhibitory concentration (IC50) turned out to be 555 nM in assay [1], 634 nM in assay [2] and 55.2 nM in assay [3].
As for `O=C1c2ccccc2C(=O)N1Cc1ccc(CCN2CCN(c3ccccc3C(F)(F)F)CC2)cc1`, the half-inhibitory concentration (IC50) was 384 nM in assay [1], 250 nM in assay [2] and 164 nM in assay [3]. Further, the Ratio IC50 in assay [4] is 0.7; in assay [5], 1.5.
The like results for `Cc1ccccc1N1CCN(CCc2ccc(CN3C(=O)c4ccccc4C3=O)cc2)CC1` were, in that order, 228 nM, 949 nM, 80600 nM, 4.2 and 0.01.
Regarding `O=C1c2ccccc2C(=O)N1Cc1ccc(CCN2CCN(c3ccc(C(F)(F)F)cc3)CC2)cc1`, the IC50 in assay [1] worked out at 66.2 nM; in assay [2] it was 19.7 nM; in assay [3], 12.9 nM. The values for the Ratio IC50 in assay [4] and in assay [5] were 0.3 and 1.5, respectively.
The like results for `COc1ccccc1N1CCN(CCc2ccc(CN3C(=O)c4ccccc4C3=O)cc2)CC1` were, in that order, 30.1 nM, 101 nM, 1240 nM, 3.3 and 0.08.
In the same order, the values of `CC(=O)c1ccc(N2CCN(CCc3ccc(CN4C(=O)c5ccccc5C4=O)cc3)CC2)cc1` are 14.2 nM, 122 nM, 866 nM, 8.6 and 0.2.
The like results for `O=C1c2ccccc2C(=O)N1Cc1ccc(CCN2CCN(c3ccc(F)cc3)CC2)cc1` were, in that order, 229 nM, 684 nM, 122 nM, 3 and 5.6.
Turning to `O=C1c2ccccc2C(=O)N1Cc1ccc(CCN2CCN(c3ccc(Cl)cc3)CC2)cc1`, the figures for the half-inhibitory concentration (IC50) in assay [1], in assay [2] and in assay [3] were 552 nM, 794 nM and 35.2 nM, respectively. Besides, the Ratio IC50 stood at 1.4 in assay [4] and 22.6 in assay [5].
In the same order, the values of `O=C1c2ccccc2C(=O)N1Cc1ccc(CCN2CCN(c3ccc(F)cc3F)CC2)cc1` are 89.9 nM, 787 nM, 493 nM, 8.8 and 1.6.
In the same order, the values of `CCOc1ccccc1N1CCN(CCc2ccc(CN3C(=O)c4ccccc4C3=O)cc2)CC1` are 32.4 nM, 433 nM, 240 nM, 13.4 and 1.8.
The like results for `O=C1c2ccccc2C(=O)N1Cc1ccc(CCN2CCN(c3ccccc3Cl)CC2)cc1` were, in that order, 15.2 nM, 781 nM, 36.6 nM, 51.5 and 21.3.
As to `O=C1c2ccccc2C(=O)N1Cc1ccc(CCN2CCN(c3ccccn3)CC2)cc1`, the half-inhibitory concentration (IC50) in assay [1] was determined as 49.6 nM; in assay [2] it was 12.6 nM; in assay [3] it was 11.3 nM. In addition, the results for the Ratio IC50 in assay [4] and in assay [5] were 0.3 and 1.1, respectively.
The like results for `O=C1c2ccccc2C(=O)N1Cc1ccc(CCN2CCN(c3ccccc3F)CC2)cc1` were, in that order, 96 nM, 1880 nM, 10600 nM, 19.5 and 0.2.
The like results for `O=C1c2ccccc2C(=O)N1Cc1ccc(CCN2CCN(c3ccc(Br)cc3)CC2)cc1` were, in that order, 3420 nM, 1000 nM, 7430 nM, 0.3 and 0.1.
The like results for `CS(=O)(=O)c1ccccc1N1CCN(CCc2ccc(CN3C(=O)c4ccccc4C3=O)cc2)CC1` were, in that order, 46.4 nM, 199 nM, 10.1 nM, 4.3 and 19.8.
As for `Cc1ccc(Cl)cc1N1CCN(CCc2ccc(CN3C(=O)c4ccccc4C3=O)cc2)CC1`, the IC50 was determined as 34.5 nM in assay [1], 31.6 nM in assay [2] and 31.3 nM in assay [3]. In addition, the Ratio IC50 is 0.9 in assay [4] and 1 in assay [5].
In the same order, the values of `N#Cc1ccc(N2CCN(CCc3ccc(CN4C(=O)c5ccccc5C4=O)cc3)CC2)c(F)c1` are 128 nM, 34.8 nM, 957 nM, 0.3 and 0.04.
In the same order, the values of `N#Cc1ccccc1N1CCN(CCc2ccc(CN3C(=O)c4ccccc4C3=O)cc2)CC1` are 36.1 nM, 180 nM, 16.7 nM, 5 and 10.8.
The like results for `N#Cc1ccc(N2CCN(CCc3ccc(CN4C(=O)c5ccccc5C4=O)cc3)CC2)cc1` were, in that order, 89.2 nM, 769 nM, 63.5 nM, 8.6 and 12.1.
On to `O=C1c2ccccc2C(=O)N1Cc1ccc(CCN2CCN(c3ccccc3)CC2)cc1`, for which the IC50 in assay [1] came out at 151 nM; in assay [2], 875 nM; in assay [3], 1760 nM. Further, the Ratio IC50 in assay [4] worked out at 5.8; in assay [5] it was 0.5.
In the same order, the values of `Cc1ccc(N2CCN(CCc3ccc(CN4C(=O)c5ccccc5C4=O)cc3)CC2)cc1` are 2.03 nM, 28.9 nM, 344 nM, 14.2 and 0.08.
On to `O=C1c2ccccc2C(=O)N1Cc1ccc(CCN2CCN(Cc3ccccc3)CC2)cc1`, for which the 50% inhibitory concentration (IC50) was 1200 nM in assay [1], 1010 nM in assay [2] and 116 nM in assay [3]. The Ratio IC50 in assay [4] amounted to 0.8; in assay [5], 8.7.
In the same order, the values of `COc1ccc(N2CCN(CCc3ccc(CN4C(=O)c5ccccc5C4=O)cc3)CC2)cc1` are 885 nM, 406 nM, 1860 nM, 0.5 and 0.2.

The values above are taken from ChEMBL document CHEMBL3739328, “Synthesis, structure-activity relationship and biological evaluation of novel arylpiperzines as α1A/1D-AR subselective antagonists for BPH” (Bioorg Med Chem, 2015).
